Experimental data taken from the array DNA melting data of Ke et al. (doi:10.1101/2024.01.08.574731).

Columns and labels:
[1] = melting temperature; fluorescence melt of hairpins on a sequencing array, two-state fit, raised by 9.35 °C to match UV melts; conditions: sodium 0.088 M
Summary of the method: (§1)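 Bootstrapped two-state fits yielded melting temperature and folding enthalpy for library hairpins. Cy3 fluorescence, with annealed Cy3 and quencher oligos, was imaged on a sequenced MiSeq flow cell in 50 mM Na-HEPES pH 8.0, 25 mM NaCl in 2.5 °C steps up to 60 °C, and normalised to pre-quench Cy3 and to control constructs. Four replicates were combined by inverse variance, and fitted temperatures were raised by 9.35 °C to match UV melts.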

[2] = folding enthalpy; higher = less favourable; fluorescence melt of hairpins on a sequencing array, two-state fit; conditions: sodium 0.088 M
Summary of the method: as §1

Row | Sequence | Tm [1] [°C] | folding enthalpy [2] [kcal/mol]
1 | GTCGGGGGAAACCTCGAC ((((.((....)).)))) | 55.5 | -44.2
2 | GTGCAGGGAAACCCACAC (((..((....))..))) | 32.4 | -19.2
3 | TTTTGGAAACAAAA (((((....))))) | 27.4 | -9.86
4 | GGCACCCCGAAAGGGGCC (((..(((....)))))) | 53.1 | -12.9
5 | GAACAAGGAAACTCGTTC ((((.((....)).)))) | 27 | -16.4
6 | GCAGTGCGAAAGCGATGC (((..((....))..))) | 62.4 | -30.6
7 | GACCGCGAAAGCGTAGTC ((((((....)))..))) | 46.5 | -14.6
8 | GGCCTAGGAAACTGGGTC (.((.((....)).)).) | 40.9 | -28.5
9 | GCTCTAGCGAAAGCTAGC (((..(((....)))))) | 38.3 | -5.88
10 | GATCTGCAGACAGATC ((((((....)))))) | 51.2 | -40
11 | GGAAGAGAAATCTTCC ((((((....)))))) | 47.7 | -24.1
12 | GTCATTGAAAAATGAC ((((((....)))))) | 51.9 | -38.6
13 | GCGAATTCTCGC ((((....)))) | 47.9 | -19.6
14 | GAGCTGGAAACAGCTC ((((((....)))))) | 67.6 | -26
15 | GTTCGTGGAAACACGAGC (.(((((....))))).) | 52.7 | -21.5
16 | GGGTACCGAAAGGTCCCC (((.(((....))).))) | 55.7 | -22.9
17 | GAGTTACGAAAGTACCTC (((.(((....))).))) | 40.3 | -24.6
18 | GCGGCCTTCCGC ((((....)))) | 57.9 | -19.9
19 | GACTGGCGAAAGCCGTC (((.(((....)))))) | 67 | -11.5
20 | GATCGGAATCCGATC ((((((...)))))) | 53.5 | -34.8
21 | GATCCTGGCGAGGATC ((((((....)))))) | 54.6 | -48.3
22 | GATCCACTTATGGATC ((((((....)))))) | 50.8 | -42.9
23 | GGCTAAGAAATTAGCC ((((((....)))))) | 53.8 | -27
24 | GACTGAGAAATCAGTC ((((((....)))))) | 53.1 | -33

Row | Sequence | Tm [1] [°C] | folding enthalpy [2] [kcal/mol]
25 | GATTACCCGAAAGGGATC (((..(((....)))))) | 26.3 | -12.1
26 | GCGAAGGCGAAAGCCCGC (((..(((....)))))) | 59.5 | -18.2
27 | GCACTCGAAAGAGAATGC ((((((....)))..))) | 35.1 | -24.6
28 | GACTGGGGAAACCTGGTC (((..((....))..))) | 38.9 | -34.9
29 | GTCACACGAAAGTGAGAC (((.(((....))).))) | 55.1 | -31.9
30 | GTCAATACGAAAGTAGAC (((..(((....)))))) | 27.3 | -12
31 | CGCGGACGCTCCGCG ((((((...)))))) | 66.6 | -31.7
32 | GTATGTACGAAAGTATAC (((..(((....)))))) | 31 | -11.4
33 | GCGGACGGCCGC ((((....)))) | 59.4 | -37.6
34 | GCGGAGCGAAAGCGCTGC ((.(.((....)).).)) | 57.1 | -15.2
35 | GGAATAGGAAACTGTTCC ((((.((....)).)))) | 42.9 | -33
36 | GTGAGCGGAAACGCTTAC ((.((((....)))).)) | 51.6 | -27.1
37 | GCTTAGCGAAAGCCTAGC (((..((....))..))) | 37.8 | -15.6
38 | GATCATATACATGATC ((((((....)))))) | 48.1 | -32.9
39 | GCGGCAACCGC ((((...)))) | 51.7 | -23.4
40 | GCAATGCGAAAGCGTAGC ((.(.((....)).).)) | 42.7 | -15.8
41 | GCCAAGGGAAACCTTGGC (((((((....))))))) | 68.8 | -37.5
42 | GGCGGAGGAAACTCTGCC (((.(((....))).))) | 57.1 | -51.1
43 | GATCTGATACCAGATC ((((((....)))))) | 47.1 | -40.8
44 | GAAGTTGGAAACAACTCC (.(((((....))))).) | 34.1 | -19.2
45 | GATCGACTACTCGATC ((((((....)))))) | 50.7 | -36.5
46 | GCGAAGCGAAAGCCTCGC ((((.((....)).)))) | 57.8 | -18.5
47 | GTTGCCGGAAACAGCAAC (((((.(....).))))) | 46.9 | -27.4
48 | GACATGACGAAAGTCGTC (((..(((....)))))) | 41.6 | -10.3

Row | Sequence | Tm [1] [°C] | folding enthalpy [2] [kcal/mol]
49 | GCATAGCGAAAGCTAGGC ((.((((....)))).)) | 67 | -27.1
50 | GACTACGAAAGTAAGGTC ((((((....)))..))) | 32.7 | -21.4
51 | GATCGATGATTCGATC ((((((....)))))) | 53.2 | -36.4
52 | GTAGCACGAAAGTGTAC (((.(((....)))))) | 40.4 | -14.2
53 | GATCAAGTACTTGATC ((((((....)))))) | 51.9 | -45.2
54 | GTGAGTTCGAAAGAACAC (((..(((....)))))) | 44.6 | -15.4
55 | GGGATGAAAATCCC (((((....))))) | 56.5 | -28.8
56 | GGTTGGCGAAAGCCGACC (((.(((....))).))) | 69.3 | -29.3
57 | TTCGAGAAATCGAA (((((....))))) | 37.9 | -12.4
58 | GGACGACGAAAGTCTCC (((.(((....)))))) | 47 | -27.1
59 | GCCATCGAAAGATAGGC ((((((....))).))) | 50.1 | -30.3
60 | GCACTAGGAAACCAGTGC (((((.(....).))))) | 48.3 | -34.1
61 | GGAGGCCCGAAAGGGTCC (((..(((....)))))) | 42.6 | -12
62 | GCTAGTGGAAACACTGGC ((.((((....)))).)) | 51.7 | -32.2
63 | GGGTGCTCGAAAGAGCCC (((..(((....)))))) | 52.6 | -17.7
64 | GTGTTCGAAAGAATCAC ((((((....))).))) | 41.5 | -28.2
65 | GGTGCTGGAAACAGCGTC (..((((....))))..) | 41 | -12.8
66 | GATGTAGGAAACTGCATC ((((.((....)).)))) | 45 | -34.6
67 | GAAGCCCGAAAGGGATTC (((.(((....))).))) | 61.4 | -42.4
68 | GGGAGGGGAAACCTTCCC ((((.((....)).)))) | 50 | -25.1
69 | GACATCCCGAAAGGGGTC (((..(((....)))))) | 34.4 | -11.1
70 | GAGACAGGAAACTGTCCC (.(((((....))))).) | 39.4 | -13
71 | GTACGACCGAAAGGTTAC (((..(((....)))))) | 19.8 | -8.91
72 | GATCGTTCTAACGATC ((((((....)))))) | 57.3 | -39.7

Row | Sequence | Tm [1] [°C] | folding enthalpy [2] [kcal/mol]
73 | GAAGCCGAAAGGCCTTTC ((((((....)))..))) | 35.9 | -9.88
74 | GACGCGGGAAACCGCATC ((.((((....)))).)) | 40.1 | -13.4
75 | GCTCTCGGAAACAAGAGC (((((.(....).))))) | 40.2 | -33.6
76 | GTTGTGGGAAACTGCAAC ((((..(....)..)))) | 39.3 | -12.7
77 | GCACACCGAAAGGTTGC (((.(((....)))))) | 53.6 | -28.6
78 | GGTGCCGAAAGGCCTACC ((((((....)))..))) | 39.6 | -10.7
79 | CGCGGATAGTTCCGCG ((((((....)))))) | 68.5 | -35.4
80 | GGGATTGGAAACAATTCC ((.((((....)))).)) | 46.5 | -34
81 | GACAAAGCGAAAGCTGTC (((..(((....)))))) | 50.6 | -19.7
82 | GGATGTACGAAAGTATCC (((..(((....)))))) | 37.9 | -20.2
83 | GGTGTCGAAAGACCTACC ((((((....)))..))) | 33.8 | -16.1
84 | GCGACTTATCGC ((((....)))) | 48.8 | -24.1
85 | GAGAGCGAAAGCTATCTC ((((((....)))..))) | 51.2 | -22.4
86 | GGCATCCGAAAGGACGCC (((.(((....))).))) | 57.2 | -48.8
87 | GATCCCCGCTGGGATC ((((((....)))))) | 61.8 | -32.9
88 | GCGGATCCCGC ((((...)))) | 53.6 | -23.4
89 | GATCAGTGCCCTGATC ((((((....)))))) | 49.9 | -29.9
90 | GCACCTGGAAACAAGTGC ((((.((....)).)))) | 41.1 | -27.4
91 | GATCTTCGACAAGATC ((((((....)))))) | 38.6 | -26.7
92 | GGGCACGAAAGTGGTCCC ((((((....)))..))) | 52.5 | -17.5
93 | GAAGCCGAAAGGCGCTTC ((((((....)))..))) | 56.2 | -14.1
